Measured values as given in ChEMBL document CHEMBL5247578, “Effective synthesis of benzimidazoles-imidazo[1,2-a]pyrazine conjugates: A comparative study of mono-and bis-benzimidazoles for antitumor activity” (Eur J Med Chem, 2019).

How the values were obtained:
[1] = tested on: SF-295; assay: Antiproliferative activity against human SF-295 cells assessed as cell growth at 0.00000001 M incubated for 48 hrs by SRB assay relative to control; assay type: functional; settings: dose 10 nM, read-out: Activity
[2] = tested on: HCC 2998; assay: Growth inhibition against human HCC 2998 cells incubated for 48 hrs by sulforhodamine B assay; assay type: functional
[3] = tested on: KM12; assay: Antiproliferative activity against human KM12 cells assessed as cell growth at 0.0000001 M incubated for 48 hrs by SRB assay relative to control; assay type: functional; settings: dose 100 nM, read-out: Activity
[4] = tested on: NCI-H522; assay: Antiproliferative activity against human NCI-H522 cells assessed as cell growth at 0.00000001 M incubated for 48 hrs by SRB assay relative to control; assay type: functional; settings: dose 10 nM, read-out: Activity
[5] = tested on: IGROV-1; assay: Antiproliferative activity against human IGROV-1 cells assessed as cell growth at 0.00001 M incubated for 48 hrs by SRB assay relative to control; assay type: functional; settings: read-out: Activity
[6] = tested on: COLO 205; assay: Antiproliferative activity against human COLO 205 cells assessed as cell growth at 0.0000001 M incubated for 48 hrs by SRB assay relative to control; assay type: functional; settings: dose 100 nM, read-out: Activity
Outline: (§1)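 NCI-60 five-dose screen over 10^-4–10^-8 M (10-fold dilutions). Cells grown in RPMI 1640 with 5% FBS and 2 mM L-glutamine, seeded at 5,000–40,000 cells/well and preincubated 24 h. Drug from DMSO stock, 48 h at 37 °C, 5% CO2. Adherent cells TCA-fixed and stained with 0.4% SRB; A515 read. Percent growth = (Ti−Tz)/(C−Tz)×100, or (Ti−Tz)/Tz×100 when Ti<Tz.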

[7] = target: Albumin (Bos taurus, UniProt P02769); assay: Binding affinity to bovine serum albumin assessed as quenching constant by fluorescence spectroscopic method; settings: cattle
Albumin, sequence (P02769 whole entry): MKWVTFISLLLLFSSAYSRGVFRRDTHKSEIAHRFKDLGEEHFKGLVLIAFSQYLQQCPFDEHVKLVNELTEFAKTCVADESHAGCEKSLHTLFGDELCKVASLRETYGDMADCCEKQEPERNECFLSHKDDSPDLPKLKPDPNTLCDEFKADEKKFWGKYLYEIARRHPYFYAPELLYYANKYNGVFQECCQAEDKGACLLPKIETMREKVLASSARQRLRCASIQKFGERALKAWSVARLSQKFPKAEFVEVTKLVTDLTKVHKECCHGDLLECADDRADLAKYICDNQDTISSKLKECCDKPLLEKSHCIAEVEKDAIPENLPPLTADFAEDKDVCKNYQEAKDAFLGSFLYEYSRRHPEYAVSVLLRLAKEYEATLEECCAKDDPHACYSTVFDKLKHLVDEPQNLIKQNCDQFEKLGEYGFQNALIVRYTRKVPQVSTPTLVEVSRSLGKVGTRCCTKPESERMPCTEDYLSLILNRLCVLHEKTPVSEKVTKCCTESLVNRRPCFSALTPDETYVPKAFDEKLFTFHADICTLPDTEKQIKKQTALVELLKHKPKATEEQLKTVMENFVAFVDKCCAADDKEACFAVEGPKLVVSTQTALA

[8] = tested on: A498; assay: Antiproliferative activity against human A498 cells assessed as cell growth inhibition by measuring lethal concentration incubated for 48 hrs by sulforhodamine B assay; assay type: functional; settings: read-out: LC50 (the source's name)
[9] = tested on: ACHN; assay: Antiproliferative activity against human ACHN cells assessed as cell growth at 0.0000001 M incubated for 48 hrs by SRB assay relative to control; assay type: functional; settings: dose 100 nM, read-out: Activity; outline: as §1
[10] = tested on: HCT-15; assay: Antiproliferative activity against human HCT-15 cells assessed as cell growth at 0.0001 M incubated for 48 hrs by SRB assay relative to control; assay type: functional; settings: read-out: Activity
Outline: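 NCI-60 five-dose screen (10^-4 to 10^-8 M). Cells grown in RPMI 1640 with 5% FBS and 2 mM L-glutamine, plated at 5,000-40,000 cells/well and preincubated 24 h. Drug given from DMSO stock, then 48 h at 37 °C, 5% CO2. For adherent lines, cells fixed with cold TCA, SRB-stained and read at 515 nm. Percent growth taken against time-zero and untreated control.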

[11] = tested on: NCI/ADR-RES; assay: Growth inhibition against human NCI/ADR-RES cells incubated for 48 hrs by sulforhodamine B assay; assay type: functional
[12] = tested on: A549; assay: Growth inhibition against human A549 cells incubated for 48 hrs by sulforhodamine B assay; assay type: functional
[13] = tested on: RXF 393; assay: Antiproliferative activity against human RXF 393 cells assessed as cell growth at 0.00000001 M incubated for 48 hrs by SRB assay relative to control; assay type: functional; settings: dose 10 nM, read-out: Activity
[14] = tested on: U-251; assay: Antiproliferative activity against human U-251 cells assessed as cell growth at 0.000001 M incubated for 48 hrs by SRB assay relative to control; assay type: functional; settings: read-out: Activity
[15] = tested on: SK-MEL-28; assay: Growth inhibition against human SK-MEL-28 cells incubated for 48 hrs by sulforhodamine B assay; assay type: functional
[16] = tested on: OVCAR-3; assay: Antiproliferative activity against human OVCAR-3 cells assessed as cell growth inhibition by measuring lethal concentration incubated for 48 hrs by sulforhodamine B assay; assay type: functional; settings: read-out: LC50 (the source's name)
[17] = tested on: CAKI-1; assay: Antiproliferative activity against human CAKI-1 cells assessed as cell growth at 0.0000001 M incubated for 48 hrs by SRB assay relative to control; assay type: functional; settings: dose 100 nM, read-out: Activity; outline: as §1
[18] = tested on: UACC-257; assay: Antiproliferative activity against human UACC-257 cells assessed as cell growth at 0.000001 M incubated for 48 hrs by SRB assay relative to control; assay type: functional; settings: read-out: Activity
[19] = tested on: HCT-116; assay: Growth inhibition against human HCT-116 cells assessed as total growth inhibitory concentration incubated for 48 hrs by sulforhodamine B assay; assay type: functional
[20] = tested on: COLO 205; assay: Antiproliferative activity against human COLO 205 cells assessed as cell growth at 0.000001 M incubated for 48 hrs by SRB assay relative to control; assay type: functional; settings: read-out: Activity; outline: as §1
[21] = tested on: UACC-257; assay: Antiproliferative activity against human UACC-257 cells assessed as cell growth at 0.00001 M incubated for 48 hrs by SRB assay relative to control; assay type: functional; settings: read-out: Activity
[22] = tested on: SK-MEL-2; assay: Antiproliferative activity against human SK-MEL-2 cells assessed as cell growth at 0.000001 M incubated for 48 hrs by SRB assay relative to control; assay type: functional; settings: read-out: Activity
[23] = tested on: M14; assay: Antiproliferative activity against human M14 cells assessed as cell growth at 0.00000001 M incubated for 48 hrs by SRB assay relative to control; assay type: functional; settings: dose 10 nM, read-out: Activity
[24] = tested on: SK-MEL-28; assay: Antiproliferative activity against human SK-MEL-28 cells assessed as cell growth at 0.00001 M incubated for 48 hrs by SRB assay relative to control; assay type: functional; settings: read-out: Activity
[25] = tested on: UACC-257; assay: Antiproliferative activity against human UACC-257 cells assessed as cell growth at 0.00000001 M incubated for 48 hrs by SRB assay relative to control; assay type: functional; settings: dose 10 nM, read-out: Activity
[26] = tested on: BT-549; assay: Growth inhibition against human BT-549 cells incubated for 48 hrs by sulforhodamine B assay; assay type: functional
[27] = tested on: UACC-257; assay: Antiproliferative activity against human UACC-257 cells assessed as cell growth at 0.0001 M incubated for 48 hrs by SRB assay relative to control; assay type: functional; settings: read-out: Activity
[28] = tested on: HOP-62; assay: Growth inhibition against human HOP-62 cells incubated for 48 hrs by sulforhodamine B assay; assay type: functional
[29] = tested on: SR; assay: Antiproliferative activity against human SR cells assessed as cell growth inhibition by measuring lethal concentration incubated for 48 hrs by sulforhodamine B assay; assay type: functional; settings: read-out: LC50 (the source's name)
Outline: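 NCI-60 five-dose screen (10^-4 to 10^-8 M, 10-fold dilutions; DMSO stocks). Cells in RPMI 1640 with 5% FBS and 2 mM L-glutamine, preincubated 24 h, then exposed 48 h at 37 °C, 5% CO2. Fixed with cold TCA, stained with 0.4% SRB, absorbance read at 515 nm. Time-zero plates used as reference. LC50 taken from [(Ti-Tz)/Tz]×100 […].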

[30] = tested on: SR; assay: Growth inhibition against human SR cells assessed as total growth inhibitory concentration incubated for 48 hrs by sulforhodamine B assay; assay type: functional
[31] = tested on: OVCAR-5; assay: Antiproliferative activity against human OVCAR-5 cells assessed as cell growth at 0.00001 M incubated for 48 hrs by SRB assay relative to control; assay type: functional; settings: read-out: Activity
[32] = tested on: OVCAR-3; assay: Antiproliferative activity against human OVCAR-3 cells assessed as cell growth at 0.0000001 M incubated for 48 hrs by SRB assay relative to control; assay type: functional; settings: dose 100 nM, read-out: Activity
[33] = tested on: Hs-578T; assay: Antiproliferative activity against human Hs-578T cells assessed as cell growth inhibition by measuring lethal concentration incubated for 48 hrs by sulforhodamine B assay; assay type: functional; settings: read-out: LC50 (the source's name)
[34] = tested on: SK-MEL-2; assay: Antiproliferative activity against human SK-MEL-2 cells assessed as cell growth inhibition by measuring lethal concentration incubated for 48 hrs by sulforhodamine B assay; assay type: functional; settings: read-out: LC50 (the source's name)

Compound	growth at 0.01 µM [1] [%]	GI50 [2] [nM]	growth at 0.1 µM [3] [%]	growth at 0.01 µM [4] [%]	growth at 10 µM [5] [%]	growth at 0.1 µM [6] [%]	Kq [7]	CC50 [8] [nM]	growth at 0.1 µM [9] [%]	growth at 100 µM [10] [%]	GI50 [11] [nM]	GI50 [12] [nM]	growth at 0.01 µM [13] [%]	growth at 1 µM [14] [%]	GI50 [15] [nM]	CC50 [16] [nM]	growth at 0.1 µM [17] [%]	growth at 1 µM [18] [%]	TGI [19] [nM]	growth at 1 µM [20] [%]	also measured
c1ccc(Cn2cnc3ccc(-c4nc(-c5ccc6c(c5)ncn6C5CCCCC5)cn5ccnc45)cc32)cc1	91	1900	98	93	3	99	1.14 10^13/M/sec	6850	97	3	1980	2330	101	83	2430	> 100000	88	112	2630	92	growth at 10 µM [21]: -64%; growth at 1 µM [22]: 90%; growth at 0.01 µM [23]: 87%; growth at 10 µM [24]: -9%; growth at 0.01 µM [25]: 101%; GI50 [26]: 1200 nM; growth at 100 µM [27]: -27%; GI50 [28]: 2130 nM; CC50 [29]: > 100000 nM; TGI [30]: > 100000 nM; growth at 10 µM [31]: -3%; growth at 0.1 µM [32]: 100%; CC50 [33]: > 100000 nM; CC50 [34]: > 100000 nM
COc1ccc(-c2cn3ccnc3c(-c3ccc4ncn(C5CCCCC5)c4c3)n2)cc1	87	2920	99	88	19	102	1.16 10^13/M/sec	> 100000	100	13	618	1830	102	69	2100	> 100000	90	69	4060	76	growth at 10 µM [21]: 60%; growth at 1 µM [22]: 49%; growth at 0.01 µM [23]: 99%; growth at 10 µM [24]: 33%; growth at 0.01 µM [25]: 100%; GI50 [26]: 410 nM; growth at 100 µM [27]: 55%; GI50 [28]: 1090 nM; CC50 [29]: > 100000 nM; TGI [30]: > 100000 nM; growth at 10 µM [31]: 31%; growth at 0.1 µM [32]: 99%; CC50 [33]: > 100000 nM; CC50 [34]: > 100000 nM
